Experimental data published in article PMC7709139 (Molecular imaging, 2015).
Numbered stars: 1 amine (or outer) side, 2 acyl side, 3 side chain; on linkers, the order of the positions; unused ones are H or OH. Bridge positions count the residues as written; N and C are the ends. Side chains are listed from the residue outwards. Ends that are not written are not given here. Peptide text beside a SMILES is read from it. * marks the point of attachment. X1 = CC(=NO)C(C)(C)NCCC(CCNC(C)(C)C(C)=NO)CCN*; Glutaryl = O=C(CCCC(=O)[*:2])[*:1]

Experiments:
[1] = system: extracellular domain of human Met; settings: fluorescence polarization; cited from earlier work
U87-MG xenografts = test: in vivo; set-up: species or system athymic female nude mice (human U87-MG tumor)
in vivo [2] = test: in vivo; set-up: species or system athymic female nude mice (human U87-MG tumor); settings: female, athymic nude (Ncr-nu/nu), mouse, iv, total radioactivity
MKN-45 xenografts [3] = assay type: in vivo, athymic female nude mice (human MKN-45 tumor); settings: 60 minutes postinjection
Met (U87-MG cells) = test: Saturation binding, U87-MG cells; set-up: species or system human
How it was run: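 U87-MG cells were grown in DMEM with 2 mM L-glutamine, 0.1 mM NEAA, 1 mM pyruvate and 10% FBS, then placed in tubes (0.2–1.0 × 10⁶ cells) on the assay day. Duplicates were incubated with 0.2–10 nM ⁹⁹ᵐTc-labelled Met peptide for 2 h at 4°C, with nonspecific binding defined by 10^−6.3 M unlabelled peptide. Pellets were washed twice with PBS and counted. MKN-45 cells were plated (0.2 × 10⁶/well) the day before and trypsinised for counting. Kd and Bmax came from one-site nonlinear fits.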

shed Met = test: Plasma shed Met electrochemiluminescent immunoassay; assay type: in vivo, human Met in mouse xenograft plasma; settings: for slope plasma shed Met/tumor mass: PHA-treated
How it was run: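 Blood was collected into EDTA tubes and centrifuged. Plasma was fast-frozen and stored at −70°C; samples from radiolabel-imaged mice were assayed after the radioactivity had decayed. Soluble Met ectodomain was measured by two-site electrochemiluminescent immunoassay with ruthenium-chelate-tagged detection antibody, against a recombinant Met ectodomain–IgG-Fc standard. Naive cohorts were sampled at 1–4 weeks, imaged cohorts at the end. Values were correlated with tumour mass by Spearman analysis, and slopes were given as ng/mL per g.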

SNU-16 xenografts = test: in vivo; set-up: species or system athymic female nude mice (human SNU-16 tumor)
in vivo [4] = test: in vivo; set-up: species or system athymic female nude mice (human SNU-16 tumor); settings: female, athymic nude (Ncr-nu/nu), mouse, iv, total radioactivity
MKN-45 xenografts [5] = system: MKN-45 xenografts; set-up: species or system athymic female nude mice (human MKN-45 tumor); settings: in vivo
MKN-45 xenografts [6] = test: in vivo; set-up: species or system athymic female nude mice (human MKN-45 tumor)
in vivo [7] = test: in vivo; set-up: species or system athymic female nude mice (human MKN-45 tumor); settings: female, athymic nude (Ncr-nu/nu), mouse, iv, total radioactivity
[8] = system: tumor responses to Met-targeted therapeutics; settings: ref [19],[26],[47],[48], cited from earlier work
MKN-45 xenografts [9] = test: Tumor weight and histologic grading, Cy5^⋆⋆-Met peptide imaged cohort; assay type: in vivo, athymic female nude mice (human MKN-45 tumor); settings: treated
How it was run: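 Fluorescence-imaged MKN-45 mice, given the Met TKI 5 days on/2 days off or vehicle, were euthanised after the last imaging session (18 or 25 days). Tumours were weighed (fraction > 0.5 g), fixed in 10% neutral-buffered formalin and paraffin-embedded. Sections were stained with H&E for necrosis and ApopTag for apoptosis, then graded. n = 9 per group.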

[10] = system: gastric carcinoma cells (including MKN-45 cells); settings: cited from earlier work
[11] = system: human lung carcinoma cells; settings: cited from earlier work
MKN-45 xenografts [12] = test: Tumor volume by 3D ultrasonography, [^99mTc]-Met peptide imaged cohort; assay type: in vivo, athymic female nude mice (human MKN-45 tumor); settings: 15 mg/kg i.p. daily
How it was run: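 After each weekly SPECT/CT session in the daily-dosed MKN-45 cohort (Met TKI 15 mg/kg i.p.), 3D ultrasonography was run at 40 MHz with a 0.076 mm step size. Tumour volume was obtained with a parallel ROI algorithm and expressed as % increase from baseline. n = 9 per group; groups were compared by Welch t-test (p < .05).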

MKN-45 xenografts [13] = test: Tumor weight and histologic grading; assay type: in vivo, athymic female nude mice (human MKN-45 tumor)
How it was run: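 SPECT-imaged MKN-45 mice, given the Met TKI daily i.p. or vehicle, were euthanised after the last imaging session at 3 weeks. Tumours were weighed (> 0.5 g counted) and formalin-fixed, paraffin-embedded sections were stained with H&E (necrosis, graded up to +4 severe) or ApopTag (apoptosis).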

Met tyrosine kinase = settings: cited from earlier work
MKN-45 xenografts [14] = test: Longitudinal Cy5^⋆⋆-Met peptide fluorescence imaging during PHA 665752 treatment; assay type: in vivo, athymic female nude mice (human MKN-45 tumor); settings: for decrease in Cy5^⋆⋆-Met fluorescent signal intensity in tumors vs vehicle: PHA 665752 5 days on/2 days off, n = 9, p < .05
MKN-45 xenografts [15] = test: Longitudinal [^99mTc]-Met peptide SPECT imaging during PHA 665752 treatment; assay type: in vivo, athymic female nude mice (human MKN-45 tumor); settings: for decrease in [^99mTc]-Met peptide tumor uptake (%ID/g) vs vehicle: PHA 665752 15 mg/kg i.p. daily
How it was run: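 Female nude mice carried s.c. MKN-45 xenografts, 30–50 mm³ at baseline. They received the Met TKI at 15 mg/kg i.p. in 5% DMSO:saline, or vehicle, daily for 3–4 weeks. SPECT/CT imaging was done 90 min after injection of ⁹⁹ᵐTc-labelled Met peptide, at baseline and then weekly. Tumour uptake was expressed as %ID/g normalised to a 20 g mouse. n = 9 per group; groups were compared by Welch t-test.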

[16] = molecular target: T1, hepatocyte growth factor tyrosine kinase receptor (Met) (human (endogenous in MKN-45 and U87-MG), UniProt P08581 25-1390); test: radioligand binding
[17] = molecular target: T1, hepatocyte growth factor tyrosine …; test: in vivo biodistribution with blocking

T1 sequence (P08581 25-1390): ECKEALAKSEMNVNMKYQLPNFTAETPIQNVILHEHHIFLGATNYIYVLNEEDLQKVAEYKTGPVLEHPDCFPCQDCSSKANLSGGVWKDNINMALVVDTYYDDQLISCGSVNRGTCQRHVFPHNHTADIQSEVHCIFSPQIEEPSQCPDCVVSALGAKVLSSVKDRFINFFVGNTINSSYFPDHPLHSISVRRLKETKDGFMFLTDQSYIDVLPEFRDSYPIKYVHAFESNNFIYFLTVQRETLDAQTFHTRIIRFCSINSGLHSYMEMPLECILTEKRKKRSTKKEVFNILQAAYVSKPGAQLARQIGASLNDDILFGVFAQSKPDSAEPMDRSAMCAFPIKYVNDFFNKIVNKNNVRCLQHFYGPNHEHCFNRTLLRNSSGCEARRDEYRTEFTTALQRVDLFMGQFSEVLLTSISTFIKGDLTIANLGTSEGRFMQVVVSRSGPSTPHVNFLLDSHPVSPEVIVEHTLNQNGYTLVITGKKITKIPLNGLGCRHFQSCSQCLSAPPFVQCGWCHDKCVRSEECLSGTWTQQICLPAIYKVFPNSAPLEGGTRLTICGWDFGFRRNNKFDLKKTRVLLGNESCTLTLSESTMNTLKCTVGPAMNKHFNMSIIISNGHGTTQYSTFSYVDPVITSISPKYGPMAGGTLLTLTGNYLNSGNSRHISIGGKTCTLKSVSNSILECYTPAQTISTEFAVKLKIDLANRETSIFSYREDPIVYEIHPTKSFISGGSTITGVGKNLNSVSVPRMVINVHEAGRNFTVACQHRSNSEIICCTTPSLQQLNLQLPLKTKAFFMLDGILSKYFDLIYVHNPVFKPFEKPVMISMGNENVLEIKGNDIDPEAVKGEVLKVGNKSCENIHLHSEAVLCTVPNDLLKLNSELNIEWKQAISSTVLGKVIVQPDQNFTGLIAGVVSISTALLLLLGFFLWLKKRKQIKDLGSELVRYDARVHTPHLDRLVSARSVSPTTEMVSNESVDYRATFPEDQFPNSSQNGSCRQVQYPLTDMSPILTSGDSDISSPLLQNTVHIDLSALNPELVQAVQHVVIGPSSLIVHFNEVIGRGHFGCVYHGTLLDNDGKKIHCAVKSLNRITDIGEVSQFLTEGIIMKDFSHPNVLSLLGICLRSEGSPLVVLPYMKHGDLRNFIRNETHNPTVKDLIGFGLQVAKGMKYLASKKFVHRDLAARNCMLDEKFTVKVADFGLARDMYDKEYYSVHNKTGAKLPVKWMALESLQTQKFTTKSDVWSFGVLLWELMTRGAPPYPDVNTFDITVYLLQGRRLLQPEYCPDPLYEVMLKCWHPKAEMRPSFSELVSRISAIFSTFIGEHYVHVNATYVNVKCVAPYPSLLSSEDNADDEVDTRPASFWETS

## Cys4–16, 6–14; Ac-Ala-Gly-Ser-Cys-Tyr-Cys-Ser-Gly-Pro-Pro-Arg-Phe-Glu-Cys-Trp-Cys-Tyr-Glu-Thr-Glu-Gly-Thr-Gly-Gly-Gly-Lys (bicyclic or more) [unlabeled Met peptide]
[1]
  IC50: 90 nM

## CC(=O)N[C@@H](C)C(=O)NCC(=O)N[C@@H](CO)C(=O)N[C@H]1CSSC[C@@H](C(=O)N[C@@H](Cc2ccc(O)cc2)C(=O)N[C@@H](CCC(=O)O)C(=O)N[C@H](C(=O)N[C@@H](CCC(=O)O)C(=O)NCC(=O)N[C@H](C(=O)NCC(=O)NCC(=O)NCC(=O)N[C@@H](CCCCNC(=O)CCCC(=O)NCCC(CCNC(C)(C)C(C)=NO)CCNC(C)(C)C(C)=NO)C(N)=O)[C@@H](C)O)[C@@H](C)O)NC(=O)[C@H](Cc2c[nH]c3ccccc23)NC(=O)[C@@H]2CSSC[C@H](NC(=O)[C@H](Cc3ccc(O)cc3)NC1=O)C(=O)N[C@@H](CO)C(=O)NCC(=O)N1CCC[C@H]1C(=O)N1CCC[C@H]1C(=O)N[C@@H](CCCNC(=N)N)C(=O)N[C@@H](Cc1ccccc1)C(=O)N[C@@H](CCC(=O)O)C(=O)N2 (some centres unmarked) [[^99mTc]-Met peptide, metal not drawn] (Ac-AGSCYCSGPPRFECWCYETEGTGGGK([Glutaryl-X1])-NH2; disulfide 4-16, 6-14; C-terminus assumed)
U87-MG xenografts
  tumor to muscle ratio reduced vs MKN-45: 10-16 fold
In vivo [2]
  tissue uptake at 1 h: 1.19 ± 0.11 %ID/g
  tissue uptake at 2 h: 0.71 ± 0.15 %ID/g
  tissue uptake at 3 h: 0.58 ± 0.09 %ID/g
MKN-45 xenografts [3]
  visualization of MKN-45 tumors: clearly visualized at 60 minutes
Met (U87-MG cells); U87-MG cells (low Met), 2 hours at 4°C
  specific binding: < 40%
Met (U87-MG cells); U87-MG vs MKN-45 cells
  Bmax U87-MG lower than MKN-45: ~ 90 fold
Shed Met; imaged vs nonimaged xenografts
  effect on shed Met plasma concentrations: does not appear to alter shed Met plasma concentrations
SNU-16 xenografts
  tumor to muscle ratio reduced vs MKN-45: 2-4 fold
  uptake in nontarget tissues: comparable to the MKN-45 xenografts
In vivo [4]
  tissue uptake at 0.5 h: 4.59 ± 0.5 %ID/g
  tissue uptake at 1 h: 2.61 ± 0.82 %ID/g
  tissue uptake at 2 h: 1.3 ± 0.34 %ID/g
MKN-45 xenografts [5]
  reduction in slope (%ID/g), larger vs smaller tumors: 2-3 fold
  slope (%ID/g) of total uptake per tumor vs tumor weight: 4.2 %ID/g
[1]
  IC50: ~200 nM
MKN-45 xenografts [6]
  clearance: > 70%
  kidney to muscle ratio exceeding tumor to muscle ratio: 1.6-3 fold
  primary route of excretion: renal clearance as the primary route of excretion
In vivo [7]
  tissue to tissue ratio at 0.5 h: 9.8 ± 2.1
  tissue to tissue ratio at 1 h: 30.1 ± 3.3
  tissue to tissue ratio at 2 h: 49.6 ± 11.3
  tissue to tissue ratio at 3 h: 55.2 ± 13.4

## OC[C@H]1OC(O)[C@H]([18F])[C@@H](O)[C@@H]1O (some centres unmarked) [[^18F]FDG, [^18F]fluorodeoxyglucose]
[8]; Met intracellular kinase inhibition
  PET detection of tumor response to crizotinib: failed to detect tumor responses
[8]; mAb targeting the Met extracellular domain
  PET detection of tumor response to CE-355621: detected early tumor responses

## Cc1[nH]c(/C=C2\C(=O)Nc3ccc(S(=O)(=O)Cc4c(Cl)cccc4Cl)cc32)c(C)c1C(=O)N1CCC[C@@H]1CN1CCCC1 [PHA 665752, (2R)-1-[[5-[(Z)-[5-[[(2,6-dichlorophenyl)methyl]sulfonyl]-1,2-dihydro-2-oxo-3H-indol-3-ylidene]methyl]-2,4-dimethyl-1H-pyrrol-3-yl]–carbonyl]-2-(1-pyrrolidinylmethyl) pyrrolidine]
MKN-45 xenografts [9]; 18 or 25 days (vehicle 78%)
  tumors with minimal (1+) apoptosis: 33%
MKN-45 xenografts [9]; 18 or 25 days (vehicle 89%)
  tumors > 0.5 g: 78%
[10]
  drug resistance on prolonged exposure: acquired drug resistance associated with increased levels of Met
  extracellular Met expression: extracellular Met expression appeared unchanged
  inhibition of Met phosphorylation: pronounced inhibition of Met phosphorylation
[11]
  total surface Met expression: total surface Met expression increased
MKN-45 xenografts [12]; day 8, n = 9, not significant
  decrease in tumor volume vs vehicle: 25%
MKN-45 xenografts [12]; day 21, n = 9, p = .016
  decrease in tumor volume vs vehicle: 55%
Shed Met; 1, 2, and 3 to 4 weeks after treatment
  increase in plasma shed Met (ng/mL per g tumor) vs vehicle: ~ 2 fold
Shed Met; imaged xenografts, n = 7 (vehicle 43.7)
  slope plasma shed Met/tumor mass: 77.7 (ng/mL)/(g)
Shed Met; nonimaged xenografts (vehicle 43.8)
  slope plasma shed Met/tumor mass: 77.5 (ng/mL)/(g)
MKN-45 xenografts [13]; ApopTag, after 3 weeks PHA 665752
  tumors with moderately severe apoptosis: 22%
MKN-45 xenografts [13]; H&E, after 3 weeks PHA 665752 (vehicle also 78%)
  fraction of severely necrotic tumors: 78%
MKN-45 xenografts [13]; after 3 weeks PHA 665752
  fraction of tumors > 0.5 g: 44%
Met tyrosine kinase
  tumorigenicity, apoptosis and necrosis: reduction of tumorigenicity accompanied with increases in apoptosis and necrosis
MKN-45 xenografts [14]; 25 days, n = 6 treated, 5 vehicle
  fluorescent signal intensity and tumor volume vs vehicle: these decreases were not significant
MKN-45 xenografts [14]; 11 days
  decrease in Cy5^⋆⋆-Met fluorescent signal intensity in tumors vs vehicle: 54%
MKN-45 xenografts [14]; 18 days
  decrease in Cy5^⋆⋆-Met fluorescent signal intensity in tumors vs vehicle: 55%
MKN-45 xenografts [15]; MKN-45 xenografts
  tumor uptake of [^99mTc]-Met peptide after PHA 665752: significantly decreased as early as 1 week
MKN-45 xenografts [15]; day 8, n = 9, p = .005
  decrease in [^99mTc]-Met peptide tumor uptake (%ID/g) vs vehicle: 43%
MKN-45 xenografts [15]; day 21, n = 9, not significant
  decrease in [^99mTc]-Met peptide tumor uptake (%ID/g) vs vehicle: 25%

## Cc1cn([C@H]2C[C@H]([18F])[C@@H](CO)O2)c(=O)[nH]c1=O [[^18F]FLT, [^18F]fluorothymidine]
[8]
  PET detection of tumor response to crizotinib and BAY 853474: detected a robust tumor response

## Ac-AGSCYCSGPPRFECWCYETEGTGGGK(cPn216) (disulfide 6-14, 4-16; also: 99mTc chelated by cPn216) [[^99mTc]-Met peptide (AH-113018)]
[16]
  Kd: 3.31 nM

## Ac-AGSCYCSGPPRFECWCYETEGTGGGK (disulfide 6-14, 4-16; also: trifluoroacetate salt) [unlabeled Met peptide (AH-111972 trifluoracetate salt [DX-1662])]
[17]
  percent decrease of tumor to muscle ratio of [^99mTc]-Met peptide: 53%
